Test system: MS2 coat protein
Assay: apparent Kd, MS2 coat protein; higher = weaker binding; RNA-MaP array; FMN 200 µM where present
Summary of the method: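 Stalled E. coli RNA polymerase produced the designs on Illumina sequencing-chip clusters. SNAP-549-labelled MS2 coat protein was added from 0.7 or 1.5 nM, doubling to 3 µM, without and then with constant ligand, in 100 mM Tris-HCl pH 7.5, 80 mM KCl, 4 mM MgCl2, BSA, DTT, yeast tRNA and Tween-20. The apparent Kd is the median of filtered per-cluster fits of green signal normalised to red-channel RNA signal and control-cluster median Fmax.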

[1] = designed as: OFF switch for flavin mononucleotide, no ligand
[2] = ligand present: flavin mononucleotide, designed as: OFF switch for flavin mononucleotide
[3] = designed as: ON switch for flavin mononucleotide, no ligand
[4] = ligand present: flavin mononucleotide, designed as: ON switch for flavin mononucleotide

## UUGAGGUCAGGAUAUGCAUGGCGGGACUUGCGUCGUGGCGUGGAGAAGGGACAUGAGGAUCACCCAUGUGGAGU
[1]
  apparent Kd: 93.1 nM
[2]
  apparent Kd: 53.4 nM

## UUGAUGUCAUCAGGAUAUAGUAUUUAAGACAUAUCUUCUUUCAAACAUGAGGAUCACCCAUGUCGCUAGAAGGGAUGAAUGAUU
[1]
  apparent Kd: 16.6 nM
[2]
  apparent Kd: 14.4 nM

## UUGAUUAUACAAGGAUAUCAAUUGUAAUUAAGACUUACAUGAGGAUCACCCAUGUUAAUAUUUUUUGAGAAGGUGUAUUUUCAG
[3]
  apparent Kd: 25.4 nM
[4]
  apparent Kd: 21.9 nM

## UUGAUUUUGUAAGGAUAUACUCUGUGAUGAAGAGUAGAAGGUACUUACAUGAGGAUCACCCAUGUUUAACGAGAUACUAAUCGU
[3]
  apparent Kd: 62.8 nM
[4]
  apparent Kd: 31.3 nM

## UUGCCUCGGAACAUGAGGAUCACCCAUGUGCUGCGGGCAACGUAGGAUAUGAUGGUACGCUACCAUCAGAAGGAUGAUGGUACC
[3]
  apparent Kd: 4.98 nM
[4]
  apparent Kd: 5.29 nM

## UUGCGGUAGGAGAAGGACAGAGGCGGAAACACAAACAUGAGGAUCACCCAUGUAGGAUAUCCUACCUAACGCGGACUCCUCCAG
[1]
  apparent Kd: 6.3 nM
[2]
  apparent Kd: 8.88 nM

## UUGCGGUAGGAGAAGGACAGAGGCGGAAACACAUACAUGAGGAUCACCCAUGUAGGAUAUCCUACCUAACGCGGACUCCUCCAG
[1]
  apparent Kd: 5.85 nM
[2]
  apparent Kd: 6.43 nM

## UUGCGGUCAGGAUAUGCAUGGCGGGACUUGCGUCGUGGCGUGGAGAAGGGACAUGAGGAUCACCCAUGUGGAGG
[1]
  apparent Kd: 97.1 nM
[2]
  apparent Kd: 99.3 nM

## UUGCUCGUGUGAGGAUAUGCCGCCGUUUCGGCUGCAGAAGGUACUAUAAUACAUGAGGAUCACCCAUGUCUCUGUUGUUUCGUG
[3]
  apparent Kd: 27.6 nM
[4]
  apparent Kd: 27.1 nM

## UUGGACAGCUAGAGCUGUUAAGUACAUGAGGAUCACCCAUGUCAGGAUAUCCUUCCGCAAUGCGAGGAGAAGGGACAGGGUCCC
[1]
  apparent Kd: 64.7 nM
[2]
  apparent Kd: 149 nM

## UUGGACCUAGGAUAUACAUGAGGAUCACCCAUGUUGGCGCACGCCCACCUGGACCCGAGUAGAAGGAGGAAAAU
[1]
  apparent Kd: 26.1 nM
[2]
  apparent Kd: 78.4 nM

## UUGGACGUAGUAGGAUAUGUAGGAUAUUCCUACAUGAGGAUCACCCAUGUUGACAUGGAAGAAGGACAGAAGGACGAUGUCCAU
[3]
  apparent Kd: 405 nM
[4]
  apparent Kd: 5.06 nM

## UUGGACGUCGUAGGAUAUGUAGGAUACUCCUACAUGAGGAUCACCCAUGUUGACAUGGAGGAAGGACAGAAGGACGGUGUCCAU
[3]
  apparent Kd: 25.8 nM
[4]
  apparent Kd: 6.46 nM

## UUGGACGUCGUAGGAUAUGUAGGAUAGUCCUACAUGAGGAUCACCCAUGUUGACAUGGAAGAAGGACAGAAGGACGAUGUCCAU
[3]
  apparent Kd: 553 nM
[4]
  apparent Kd: 35.4 nM

## UUGGACGUCGUAGGAUAUGUAGGAUAUUCCUACAUGAGGAUCACCCAUGUUGACAUGGAAGAACGACAGAAGGACGAUGUCCAU
[3]
  apparent Kd: 130 nM
[4]
  apparent Kd: 7.46 nM

## UUGGACGUCGUAGGAUAUGUAGGAUAUUCCUACAUGAGGAUCACCCAUGUUGACAUGGAAGAAGGACAGAACGACGAUGUCCAU
[3]
  apparent Kd: 172 nM
[4]
  apparent Kd: 6.07 nM

## UUGGACGUCGUAGGAUAUGUAGGAUAUUCCUACAUGAGGAUCACCCAUGUUGACAUGGAAGAAGGACAGAAGGACGACGUCCAU
[3]
  apparent Kd: 173 nM
[4]
  apparent Kd: 4.59 nM

## UUGGACGUCGUAGGAUAUGUAGGAUAUUCCUACAUGAGGAUCACCCAUGUUGACAUGGAAGAAGGACAUAAGGACGAUGUCCAU
[3]
  apparent Kd: 27.4 nM
[4]
  apparent Kd: 4.15 nM

## UUGGACGUCGUAGGAUAUGUAGGAUAUUCCUACAUGAGGAUCACCCAUGUUGACAUGGAAGGAGGACAGAAGGACGAUGUCCAU
[3]
  apparent Kd: 524 nM
[4]
  apparent Kd: 23.3 nM

## UUGGACGUCGUAGGAUAUGUAGGAUAUUCCUACAUGAGGAUCACCCAUGUUGACAUGGAAGUAGGACAGAAGGACGAUGUCCAU
[3]
  apparent Kd: 497 nM
[4]
  apparent Kd: 23.1 nM

## UUGGACGUCGUAGGUUAUGUAGGAUAUUCCUACAUGAGGAUCACCCAUGUUGACAUGGAAGAAGGACAGAAGGACGAUGUCCAU
[3]
  apparent Kd: 205 nM
[4]
  apparent Kd: 3.92 nM

## UUGGCGACGUAGAAGGGUGACAUGAGGAUCACCCAUGUGCCGAUAUUCCUCGAGAUAUGUCGGCCACAGGAUAUACGUGCCAUC
[3]
  apparent Kd: 51.8 nM
[4]
  apparent Kd: 98.6 nM

## UUGGGAUGCAAGAAGGGUGACAUGAGGAUCACCCAUGUGUUGUGAAGUCUCGAGAUUUUAUGACCAUAGGAUAUUGCACCGAAC
[3]
  apparent Kd: 31.6 nM
[4]
  apparent Kd: 21.6 nM

## UUGUGGGAGCAGGAUAUCUUAUUUUGGUUUUGUGGAGAAGGGCUGACAUGAGGAUCACCCAUGUGGUCCUAGAU
[1]
  apparent Kd: 21.7 nM
[2]
  apparent Kd: 36.5 nM

## UUGUUAAGAGGAUAUACAUGAGGAUCACCCAUGUGAGAAGUCCAGGGCGUAUUUUCUUGUAGAAGGUUUAGCCC
[1]
  apparent Kd: 25.1 nM
[2]
  apparent Kd: 15.8 nM

## UUGUUAGGGAGAGGAUAUUGACAUGAGGAUCACCCAUGUACUUGGGAGUGUUUACUGAAUUCUCACGAGAAGGCUUACAAAUUU
[1]
  apparent Kd: 175 nM
[2]
  apparent Kd: 147 nM

## UUGUUAUAUGUAGGAUAUGCAUAUUAUUAUUGUGCAGAAGGACAUGAGGAUCACCCAUGUAUAUUAUUAUUAUAUAUUAUAUAU
[1]
  apparent Kd: 31.4 nM
[2]
  apparent Kd: 46 nM

## UUGUUAUAUGUAGGAUAUGCAUAUUGUUGUUAUGCAGAAGGACAUGAGGAUCACCCAUGUAUAUUAUUGUUAUAUAUUGUAUAU
[1]
  apparent Kd: 25.4 nM
[2]
  apparent Kd: 34.6 nM

## UUGUUAUGUGUAGGAUAUGCAUAUUAUUAUUAUGCAGAAGGACAUGAGGAUCACCCAUGUGUAUUAUUAUUAUAUAUUAUAUAU
[1]
  apparent Kd: 23.9 nM
[2]
  apparent Kd: 35.9 nM

## UUUAAGGAAGGAUAUACAAUAUAAAUAAUAUCCUCAUUAUUACAUGAGGAUCACCCAUGUAGAAGGUCCAAUUU
[1]
  apparent Kd: 118 nM
[2]
  apparent Kd: 368 nM

## UUUAAGUCAGGAUAUCGUUAAUUUAAUAAAUUAUUUUAAUUCGAGAAGGGACAUGAGGAUCACCCAUGUAAUUU
[1]
  apparent Kd: 33.2 nM
[2]
  apparent Kd: 48.6 nM

## UUUAAUAAGUAGAAGGACGGAGAGUAUGAAGUCGUAGGAUAUACAUAAGACAUGAGGAUCACCCAUGUGUGUAUUUUGGGUAUG
[1]
  apparent Kd: 12.8 nM
[2]
  apparent Kd: 13.4 nM

## UUUAAUUAGUAAGGAUAUACUAGUGAUUAACUUGUAGAAGGUACAGUCUUAUGUAUAACAAAUUAACAUGAGGAUCACCCAUGU
[3]
  apparent Kd: 9.54 nM
[4]
  apparent Kd: 8.3 nM

## UUUACAUGAGGAUCACCCAUGUCUGUCACCCAUGUGUGCAAUCAGGAUAUGAUAUCAAUAAUAAAUUAGAAGGGAUAACAUGAG
[3]
  apparent Kd: 73.5 nM
[4]
  apparent Kd: 100 nM

## UUUACUUACGAAGGAUAUGGAUACAUGAGGAUCACCCAUGUAUGUAUGAUGAUCUAGUAGUUGGGCCAGAAGGUCGUGAUUAUU
[1]
  apparent Kd: 16.9 nM
[2]
  apparent Kd: 21.8 nM

## UUUAUGAAGCUUCGUCAAUACAGUUAGGAUAUGAGAGACAUGAGGAUCACCCAUGUGCAUGUUGAUUAGAAGGAACAAUUAUCU
[1]
  apparent Kd: 15.6 nM
[2]
  apparent Kd: 14.6 nM

## UUUAUGUAAGGAUAUGCGGGCGGGCGUGUUUAUGUUUGUUUGUAGAAGGUACAUGAGGAUCACCCAUGUAGUGG
[1]
  apparent Kd: 90.1 nM
[2]
  apparent Kd: 172 nM

## UUUAUGUCAGGAUAUGAUUAGAUCUACUUUUGUAGAUCUAAUCAGAAGGGACAUGAGGAUCACCCAUGUUUUUU
[1]
  apparent Kd: 44.8 nM
[2]
  apparent Kd: 252 nM

## UUUAUUAAUUAGAAGGCAUGAUGAAUUACAAUAGACAUGAGGAUCACCCAUGUGUAUUCAUGUCAUGAGGAUAUAGUCAUAUAU
[3]
  apparent Kd: 10.3 nM
[4]
  apparent Kd: 7.27 nM

## UUUAUUUAGGCAGGAUAUACAUGUAUAUAUAUUUCUUUAUAUAUUAUUACAUGAGGAUCACCCAUGUAGAAGGGCCUUAUUAUA
[1]
  apparent Kd: 69.3 nM
[2]
  apparent Kd: 88.9 nM

## UUUCCGCGAGGAUAUGCGGGUUGUGCUUUUCAUUUCUUAUAACAUGAGGAUCACCCAUGUAGAAGGUGCUUCUU
[1]
  apparent Kd: 151 nM
[2]
  apparent Kd: 144 nM

## UUUCUCGUUGUGAGGAUAUCGUUUUUGUCUCGGAUCGAGAAGGCACAUGAGGAUCACCCAUGUUUGUUGUGGUU
[1]
  apparent Kd: 85.1 nM
[2]
  apparent Kd: 103 nM

## UUUCUUGAUGUCAGGAUAUCGGGCACAAAAUCUAACGAGAAGGGACAUGAGGAUCACCCAUGUACGUUUUUGGG
[1]
  apparent Kd: 92.9 nM
[2]
  apparent Kd: 249 nM

## UUUGAGUUCCGAGGCCGCGAGUUCACAGAAGGCAUUAUUACAUGAGGAUCACCCAUGUGGGUACAUGAGGAUAUGUGAUAUGCG
[3]
  apparent Kd: 20.8 nM
[4]
  apparent Kd: 6.55 nM

## UUUGCAUUCCGAGGAUAUUCAUUUAUUGUCUUCACAUGAGGAUCACCCAUGUGGCGCUUGCGCCGGGAGAAGGCGGUUUGCUUU
[3]
  apparent Kd: 21.7 nM
[4]
  apparent Kd: 24.9 nM

## UUUGGGUGGCUGGAGGAUAUCCUUGUUGUUACAUGAGGAUCACCCAUGUGCCGCGCGGUUCGCGAGGAGAAGGCUGGCGGCCGUU
[3]
  apparent Kd: 331 nM
[4]
  apparent Kd: 61.3 nM

## UUUGGGUGGCUGGAGGAUAUUCGAGUGGUAACAUGAGGAUCACCCAUGUGUCGCGCGGUACACGAGGAGAAGGCUGGCGGCCGUU
[3]
  apparent Kd: 56.5 nM
[4]
  apparent Kd: 18.9 nM

## UUUGUGUCAGGAUAUCGGGCCAGCAAUACGGUAUGUGGGCACGAGAAGGGACAUGAGGAUCACCCAUGUGCCUU
[1]
  apparent Kd: 14.8 nM
[2]
  apparent Kd: 16.4 nM

## UUUGUUUAUGCAGGAUAUUGUAUUUUAUUACAUCAAGAAGGGCAUUACAUGAGGAUCACCCAUGUUAUCUUAUGGUUAACUAGU
[1]
  apparent Kd: 20.8 nM
[2]
  apparent Kd: 21.3 nM

## UUUGUUUAUGUGAGGAUAUACUGUUUGUUUUGUUUGUAGAAGGUACAUGAGGAUCACCCAUGUUUUGUUUUUUU
[1]
  apparent Kd: 22.8 nM
[2]
  apparent Kd: 20.5 nM

## UUUUAACAUGAGGAUCACCCAUGUGAGGAUAUCGAAAUUUAUAUUAAUAUUUAUUAAUCGAGAAGGCACAUUUU
[1]
  apparent Kd: 93.7 nM
[2]
  apparent Kd: 122 nM

## UUUUAACAUGAGGAUCACCCAUGUGAGGAUAUCGAAAUUUAUAUUAAUAUUUUUAUUUCGAGAAGGCACAUUUU
[1]
  apparent Kd: 144 nM
[2]
  apparent Kd: 166 nM

## UUUUAACAUGAGGAUCACCCAUGUGAGGAUAUCGAAAUUUAUAUUUAUAUUAAUAAUACGAGAAGGCACAUUUU
[1]
  apparent Kd: 63 nM
[2]
  apparent Kd: 87 nM

## UUUUAACAUGAGGAUCACCCAUGUGAGGAUAUCGUAUUUUUUAUUAAUAUUAAUAAAACGAGAAGGCACAUUUU
[1]
  apparent Kd: 95.5 nM
[2]
  apparent Kd: 97.3 nM

## UUUUAACAUGAGGAUCACCCAUGUGAGGAUAUCGUUAUUUAUAUUAAUAUUAAUAAAACGAGAAGGCACAUUUU
[1]
  apparent Kd: 112 nM
[2]
  apparent Kd: 141 nM
